Laboratory results taken from paper PMC6044759 (ACS Omega, 2018).
Where a name gives a salt, the structure may show the parent alone.

Assays:
[1] = cited from earlier work
MCF-7 cells = assay: Live and dead assay by flow cytometry; assay type: cell-based, human; conditions: 15 nM, positive control, PI staining
Summary of the method: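 MCF-7 cells (0.8 × 10^6) were exposed to vehicle, 3 or 6 μM test compound, or 15 nM vinblastine (positive control) for 48 h. Cells were stained with propidium iodide and live and dead percentages were counted by flow cytometry. Values are mean ± SD of three experiments.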

SMILES | Solubility in water [1] | dead % (MCF-7 cells) [%] | live % (MCF-7 cells) [%]
COc1ccc(/C=C\c2cc(OC)c(OC)c(OC)c2)cc1O [CA-4, combretastatin A-4] | poorly soluble in water | – | –
CC[C@]1(O)C[C@@H]2CN(CCc3c([nH]c4ccccc34)[C@@](C(=O)OC)(c3cc4c(cc3OC)N(C)[C@H]3[C@@](O)(C(=O)OC)[C@H](OC(C)=O)[C@]5(CC)C=CCN6CC[C@]43[C@@H]65)C2)C1 [Vinblastine, Vinblastine sulfate] | – | 83 ± 6 | 18 ± 6
